Screens as filed in PubChem.
LANA-H2A inh = blocks KSHV LANA binding to histone H2A/H2B; Q9QR71; cell-free LANA-H2A/H2B peptide, fluorescence polarization; inhibition, % (no concentration beside the values); 320,000 compounds, 0.6% hits; in the data active = inhibition mostly above about 10%, no sharp cut-off; inactive = mostly below about 6.7%
MEX-5 binding = C. elegans MEX-5 TCR-2 RNA binding activity; 300,000 compounds, 0.38% hits; Q9XUB2; AID 1832; MEX-5/FITC-TCR2 RNA binding, fluorescence polarization; active compounds read low; activity score (negative = inhibition of binding), % at 10 µM;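 active = inhibition past about -25% in most replicates, and total fluorescence under double the plate's negative control median, limit read from the data; inconclusive = replicates evenly split on the limit, or fluorescence at least double controls; inactive = too little inhibition in most replicates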;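 also: 0% = DMSO and -100% = 5 µM competing unlabeled TCR2 RNA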
Target sequence (Q9XUB2 whole entry, looked up): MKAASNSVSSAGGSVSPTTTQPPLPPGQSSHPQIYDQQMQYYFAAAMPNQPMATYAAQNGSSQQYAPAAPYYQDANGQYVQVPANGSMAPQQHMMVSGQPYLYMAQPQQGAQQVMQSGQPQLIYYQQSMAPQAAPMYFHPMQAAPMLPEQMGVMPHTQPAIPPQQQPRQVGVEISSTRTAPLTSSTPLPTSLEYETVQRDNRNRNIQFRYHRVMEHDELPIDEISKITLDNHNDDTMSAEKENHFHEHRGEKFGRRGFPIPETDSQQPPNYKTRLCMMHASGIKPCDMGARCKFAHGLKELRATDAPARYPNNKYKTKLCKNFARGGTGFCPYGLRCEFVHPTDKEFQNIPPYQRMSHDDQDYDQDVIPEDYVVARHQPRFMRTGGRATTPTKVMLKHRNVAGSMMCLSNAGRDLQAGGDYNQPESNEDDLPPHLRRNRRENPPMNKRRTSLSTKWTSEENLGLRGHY
Runt-SMMHC FRET = Runt domain-CBFb-SMMHC interaction inhibition; Cerulean-Runt/Venus-CBFb-SMMHC FRET ratio 530/480, 1 h; inhibition, % at 20 µM; 220,000 compounds, 0.74% hits;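 active = mean inhibition across duplicate retests at 20 µM reaching about 50%, limit read from the data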;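 also: 0% = DMSO wells and 100% = wells with excess untagged CBFb-SMMHC; inhibitors lower the FRET ratio by blocking Runt binding to CBFb-SMMHC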
Runt-CBFb FRET = Runt domain-CBFb interaction inhibition; Q01196+Q13951; Cerulean-Runt/Venus-CBFb FRET ratio 530/480, 1 h; inhibition, % at 20 µM; 220,000 compounds, 0.46% hits; AID 1496;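 active = inhibition over about 50% at 20 µM in the single-dose screen, limit read from the data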;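 also: 0% = DMSO wells and 100% = excess unlabeled CBFb competitor control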
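test system = Cerulean-Runt domain fusion protein, energy donor | probe or stimulus = Venus-CBFb binding partner, 100 nM | incubation = two 1 h room-temperature incubations shielded from light | detection = fluorescence energy transfer, 422 nm excitation, 530/480 nm emission | measure = loss of energy transfer signal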
RanGTP-Impb inh = inhibitors of RanGTP-importin-beta interaction, primary screen, biochemical, FRET, CFP-Ran, YFP-importin-beta, homogeneous. cell-free CFP-Ran/YFP-importin-beta FRET ratio. inhibition, % (concentration not given with the values). 300,000 compounds, 1.1% hits;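 active = more than half of the replicate wells show a fall in the fluorescence ratio signal beyond about 16%, limit read from the data, passing the limit was not always enough; inconclusive = exactly half of the replicate wells pass the set limit; inactive = fewer than half of replicates pass the limit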;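 also: 0% = DMSO wells and 100% = Ran loaded with GDP instead of GTP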
EBV gp42 block = EBV gp42 inhibition | Q1HVG2 | AID 1085 | 220,000 compounds, 0.42% hits | Fluorescence polarization binding assay, mP read-out | inhibition, % (tested at 21.74 µM); in the data active = inhibition above about 50%
Target sequence (Q1HVG2 whole entry, looked up): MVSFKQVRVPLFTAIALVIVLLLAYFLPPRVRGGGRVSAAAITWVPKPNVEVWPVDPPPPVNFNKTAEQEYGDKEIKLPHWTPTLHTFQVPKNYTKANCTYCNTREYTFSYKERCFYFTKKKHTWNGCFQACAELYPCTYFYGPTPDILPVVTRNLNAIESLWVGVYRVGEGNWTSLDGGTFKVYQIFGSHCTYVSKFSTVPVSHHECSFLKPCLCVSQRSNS
* = called active by the depositor; i = inactive; u = inconclusive; x = no result shown; + = active, no number. The list is not random: actives were taken first. Their share in the collection is about 2.4%.

SMILES | LANA-H2A inh | MEX-5 binding | Runt-SMMHC FRET | Runt-CBFb FRET | RanGTP-Impb inh | EBV gp42 block
N#Cc1cc(NC(=O)c2ccc(F)cc2)c(=O)n2c1[nH]c1ccccc12 | -3 | u | -13 | -3 | 26* | -20
CC(C)CN(C(=O)CN1CCc2ccccc21)c1c(N)n(CC(C)C)c(=O)[nH]c1=O | -10 | 0 | 72* | 35 | 8 | -14
N#C/C(=C\c1c(Oc2ccccc2F)nc2ccccn2c1=O)C(=O)NC1CCS(=O)(=O)C1 (configuration not stated) | -4 | -1 | x | x | 128* | x
CCOC(=O)c1ccc(NC(=O)CCc2nnc3ccc(N4CCCC4)nn23)cc1 | 2 | 3 | x | x | 0 | x
Cc1ccc(-c2nc3cnccn3c2Nc2c(C)cccc2C)o1 | -2 | -1 | -47 | -3 | 47* | 21
N#CC1=C(N)C(C#N)(C#N)C(c2ccncc2)C2CN(C(=O)OCc3ccccc3)CC=C12 (configuration not stated) | -1 | 0 | 22 | 15 | 14 | -23
Cc1cc(O)c(Sc2ncn[nH]2)cc1NS(=O)(=O)c1ccc(Cl)cc1 | -1 | x | x | x | x | x
COc1ccc(CCNC(=O)C2CCC(=O)N2Cc2ccccc2Cl)cc1OC (configuration not stated) | 0 | -1 | x | x | -2 | x
COc1ccc(CCNC(=O)c2ccc(CS(=O)(=O)c3ccc(C)cc3)o2)cc1OC | 0 | 0 | -1 | 3 | -1 | -8
CC1(c2ccc([N+](=O)[O-])cc2)NC(=O)N(CC(=O)Nc2cccnc2Cl)C1=O (configuration not stated) | -3 | 1 | x | x | 9 | x
CCN(CC)S(=O)(=O)c1ccc2c(c1)C(=NO)c1cc(S(=O)(=O)N(CC)CC)ccc1-2 | 0 | 0 | 2 | -10 | 1 | 2
CN(C)c1ccc2nc3ccc(=[N+](C)C)cc-3sc2c1 | 12 | -33* | 6 | 26 | x | -5
O=C(Nc1ccc(F)cc1)C(Sc1nc2ccccc2[nH]1)c1ccccc1 (configuration not stated) | -3 | 0 | 3 | 4 | -5 | -10
O=C1NC(=O)/C(=C/c2ccc(-c3cc(C(=O)O)ccc3Cl)o2)S1 | 2 | -9 | x | x | 9 | x
CC(NC(=O)c1ccc(OC2CCN(S(=O)(=O)N(C)C)CC2)cc1)C1CC1 (configuration not stated) | 2 | 2 | 0 | -2 | 8 | -16
CCCCOc1ccccc1C1C(C(=O)OC)=CN(CC)C=C1C(=O)OC | -3 | -1 | -21 | 10 | 107* | -12
COC(=O)C1=CN(C)C=C(C(=O)OC)C1c1ccccc1Cl | 0 | 0 | 83* | 5 | 87* | -19
CC(C)c1nc(SCC(=O)Nc2ccc3c(c2)OCO3)n[nH]1 | 3 | -1 | -3 | 2 | 2 | -22
CCn1cc(CN2CCN(CCc3ccccc3)C(CCO)C2)c(C)n1 (configuration not stated) | -5 | 3 | 2 | 0 | -6 | -3
COc1ccc2c(C)c(C)c(=O)oc2c1OC | 3 | 3 | 0 | -1 | -1 | -2
COc1cccc(C(=O)NN2CC(O)=C(c3nc4ccccc4n3C)C2=N)c1 | -1 | 0 | -2 | -2 | 1 | -6
COc1ccc(/C=C/C(=O)NC(=S)Nc2ccc(S(N)(=O)=O)cc2)cc1OC | -1 | -1 | x | x | 2 | x
O=C1c2ccccc2S(=O)(=O)c2cc(C(=O)N3CCC(O)CC3)ccc21 | -2 | 1 | x | x | 0 | x
Cc1ccc(-n2c(C)cc(/C=C3\SC(=O)NC3=O)c2C)cc1 | 5 | -2 | x | x | 4 | x
C/C(=N/NC(N)=S)c1cc2ccc(O)cc2oc1=O | 0 | -13 | 84* | 10 | 152* | -75
SMILES | LANA-H2A inh | MEX-5 binding | Runt-SMMHC FRET | Runt-CBFb FRET | RanGTP-Impb inh | EBV gp42 block
COc1ccc(C2CC(=O)C(C=NCCN3CCN(C(=S)Nc4ccccc4)CC3)=C(O)C2)cc1OC (configuration not stated) | 2 | 0 | 2 | 0 | -4 | 6
Oc1c(CN2CCOCC2)cc(-c2ccccc2)cc1CN1CCOCC1 | -2 | -6 | 0 | -2 | -7 | -21
COc1cc(NC(=O)c2cccs2)c(OC)cc1NC(=O)CCC(=O)Nc1ccc2ncccc2c1 | x | 1 | -14 | -4 | 2 | 0
Cc1cc(Br)ccc1NC(=O)CN(C)C(=O)c1cc([N+](=O)[O-])ccc1N1CCOCC1 | 3 | 1 | x | x | 2 | x
Cc1ccc(NC(=O)CN2C(=O)/C(=C3\SC(=S)N(C4CCS(=O)(=O)C4)C3=O)c3ccccc32)cc1 (configuration not stated) | x | x | 8 | 11 | x | 105*
CC(Sc1nnc(C2CC2)n1C1CC1)C(=O)c1ccc(F)cc1 (configuration not stated) | 1 | x | x | x | x | x
COc1ccc(CCN=C(N)NS(=O)(=O)c2ccc(OC)c(OC)c2)cc1OC | -12 | -2 | x | x | 7 | x
Cc1ccc([N+](=O)[O-])cc1S(=O)(=O)Nc1ccc(O)c(Sc2ncn[nH]2)c1 | 1 | -40* | x | x | 3 | x
COc1ccc(OCC(O)CNS(=O)(=O)c2cccc(Cl)c2)cc1 (configuration not stated) | 1 | -1 | -1 | 0 | 8 | 7
CC1(OC(=O)c2cccs2)C(=O)C=C2C=C3CCCN3C=C2C1=O (configuration not stated) | 3 | -27* | 4 | 8 | u | 27
OCCCNc1c2ccccc2nc2ccccc12 | -1 | -4 | x | x | 51* | x
CN(C)c1ccc(N=Cc2nc(-c3ccccc3)oc2O)cc1 | -10 | -64* | i | -122 | -15 | 166*
O=C(CN1CCN(Cc2ccc3c(c2)OCO3)CC1)N1CCc2[nH]c3ccccc3c2C1 | x | -2 | -10 | -6 | 32* | 0
COc1cccc2cc(-c3nc4ccccc4[nH]3)c(=O)oc12 | -3 | 1 | x | x | -17 | x
Cc1cc(C)n(CC(O)Cn2c3ccc(Br)cc3c3cc(Br)ccc32)c(=O)n1 (configuration not stated) | 15* | 1 | -4 | -13 | 3 | -19
CCn1c(O)c(/C=C2\C=Nc3ccccc32)sc1=O | 14* | -2 | 3 | -2 | 0 | -5
Cc1cc(C=C2C(=O)c3ccccc3C2=O)c(C)n1-c1ccccc1 | 2 | -8 | -89 | -13 | -2 | 57*
N#Cc1cnc(NN)nc1 | 165* | -1 | -5 | 2 | -3 | -18
O=C1SC(SCc2ccccc2Cl)=N/C1=C\c1ccc(C(=O)O)cc1 | 3 | -41* | 1 | 3 | -2 | -2
C[C@@H](C(=O)Nc1cccnc1)n1c(=O)[nH]c2ccccc2c1=O | 4 | 2 | x | x | 2 | x
